Test results taken from the RNAGym collection of RNA variant scans (doi:10.1002/anie.201605470).

B1: Osa-1-4 twister ribozyme (parent)
chain: CCGCCUAACACUGCCAAUGCCGGUCCCAAGCCCGGAUAAAAGUGGAGGGGGCGG

Variants of: B1
Test: self-cleavage, relative activity (ratio to wild type); higher = more cleavage; co-transcriptional
Outline: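 A DNA template was synthesised for a 54-nucleotide twister ribozyme from Oryza sativa, with 97 % wild-type base and 1 % of each other base at each of the 48 positions downstream of the cleavage site. The ribozyme cleaved itself co-transcriptionally during 2 h of in vitro transcription at 37 °C. Reverse transcription with a template-switching oligonucleotide, PCR amplification and deep sequencing followed, and cleavage status came from reads with or without upstream sequence. Relative activity is the fraction cleaved normalised to wild type.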

| Variant | self-cleavage |
| --- | --- |
| A17C A29C | 0.03 |
| A16U C31A | 0.03 |
| A16U C31U | 0.74 |
| A16U C31G | 0.07 |
| A17C G13C | 0.04 |
| A17C G13U | 0.02 |
| A17C G13A | 0.04 |
| A16U A36C | 0.6 |
| A16U A36U | 1.01 |
| A16U A36G | 0.97 |
| A17C C25G | 0.03 |
| A17C C25A | 0.04 |
| A17C C25U | 0.18 |
| A17C A41U | 0.81 |
| A17C A41G | 0.68 |
| A17C A41C | 0.68 |
| A16U C27A | 0.2 |
| A16U C27U | 0.17 |
| A16U C27G | 0.06 |
| A16G G34C | 0.74 |
| A16G G34A | 0.84 |
| A16G G34U | 0.82 |
| A16G C32A | 0.08 |
| A16G C32U | 0.09 |

| Variant | self-cleavage |
| --- | --- |
| A16G C32G | 0.19 |
| A16U G45C | 0.04 |
| A16U G45U | 0.1 |
| A16U G45A | 0.36 |
| A16U A28U | 0.87 |
| A16U A28G | 0.24 |
| A16U A28C | 0.91 |
| A16G G35U | 0.93 |
| A16G G35A | 0.87 |
| A16G G35C | 0.8 |
| A16G G50U | 1.02 |
| A16G G50C | 0.95 |
| A16G G50A | 0.77 |
| A17C C32A | 0.06 |
| A17C C32U | 0.05 |
| A17C C32G | 0.08 |
| A16G U18G | 0.83 |
| A16G U18A | 0.92 |
| A16G U18C | 0.97 |
| A16U A40U | 0.55 |
| A16U A40G | 0.38 |
| A16U A40C | 0.07 |
| A16G G23A | 0.68 |
| A16G G23U | 0.14 |

| Variant | self-cleavage |
| --- | --- |
| A16G G23C | 0.09 |
| A17C G23U | 0.04 |
| A17C G23A | 0.07 |
| A17C G23C | 0.03 |
| A16U C52A | 0.97 |
| A16U C52G | 0.92 |
| A16U C52U | 0.92 |
| A16U A41U | 0.97 |
| A16U A41G | 0.36 |
| A16U A41C | 0.93 |
| A16U C33U | 0.71 |
| A16U C33G | 0.04 |
| A16U C33A | 0.11 |
| A17C C31G | 0.05 |
| A17C C31A | 0.03 |
| A17C C31U | 0.16 |
| A16G G48U | 0.1 |
| A16G G48C | 0.15 |
| A16G G48A | 0.18 |
| A16G G19U | 0.57 |
| A16G G19C | 0.4 |
| A16G G19A | 0.98 |
| A16U C14G | 0.11 |
| A16U C14U | 0.3 |

| Variant | self-cleavage |
| --- | --- |
| A16U C14A | 0.05 |
| A16U A39G | 0.4 |
| A16U A39C | 0.93 |
| A16U A39U | 0.87 |
| A16G G42C | 0.62 |
| A16G G42A | 0.86 |
| A16G G42U | 0.57 |
| A16U A17U | 1.01 |
| A16U A17C | 0.94 |
| A16U A17G | 0.96 |
| A17C A39C | 0.52 |
| A17C A39U | 0.73 |
| A17C A39G | 0.86 |
| A17C | 0.76 |
| A17C G35U | 0.6 |
| A17C G35A | 0.6 |
| A17C G35C | 0.45 |
| A16U U43A | 0.85 |
| A16U U43C | 0.36 |
| A16U U43G | 0.33 |
| A16U U12G | 0.16 |
| A16U U12A | 0.92 |
| A16U U12C | 0.47 |
| A17C C11A | 0.06 |

| Variant | self-cleavage |
| --- | --- |
| A17C C11G | 0.05 |
| A17C C11U | 0.14 |
| A16G C31G | 0.16 |
| A16G C31U | 0.94 |
| A16G C31A | 0.03 |
| A16U A7U | 0.06 |
| A16U A7C | 0.04 |
| A16U A7G | 0.27 |
| A17C G45U | 0.14 |
| A17C G45C | 0.05 |
| A17C G45A | 0.24 |
| A17C G44A | 0.81 |
| A17C G44U | 0.7 |
| A17C G44C | 0.72 |
| A16U C15A | 0.35 |
| A16U C15U | 0.18 |
| A16U C15G | 0.31 |
| A16U G19A | 0.89 |
| A16U G19U | 0.26 |
| A16U G19C | 0.09 |
| A16G C20U | 0.99 |
| A16G C20G | 0.19 |
| A16G C20A | 0.86 |
| A16U U24G | 0.02 |

| Variant | self-cleavage |
| --- | --- |
| A16U U24A | 0.15 |
| A16U U24C | 0.29 |
| A16U G54A | 0.93 |
| A16U G54C | 0.88 |
| A16U G54U | 0.94 |
| A16G C52A | 0.97 |
| A16G C52U | 0.99 |
| A16G C52G | 1 |
| A16G G30U | 0.04 |
| A16G G30A | 0.04 |
| A16G G30C | 0.05 |
| A17C A8U | 0.06 |
| A17C A8C | 0.08 |
| A17C A8G | 0.12 |
| A17C C15A | 0.7 |
| A17C C15U | 0.77 |
| A17C C15G | 0.64 |
| A16U G13U | 0.02 |
| A16U G13A | 0.09 |
| A16U G13C | 0.02 |
| A16U C25U | 0.84 |
| A16U C25A | 0.11 |
| A16U C25G | 0.08 |
| A16G C27G | 0.15 |

| Variant | self-cleavage |
| --- | --- |
| A16G C27A | 0.38 |
| A16G C27U | 0.37 |
| A16U G42A | 0.8 |
| A16U G42U | 0.73 |
| A16U G42C | 0.33 |
| A16U G22U | 0.84 |
| A16U G22A | 0.99 |
| A16U G22C | 0.11 |
| A16U G44A | 0.94 |
| A16U G44U | 0.92 |
| A16U G44C | 0.91 |
| A17C C21U | 0.69 |
| A17C C21A | 0.15 |
| A17C C21G | 0.05 |
| A16U G50A | 0.67 |
| A16U G50C | 0.95 |
| A16U G50U | 0.94 |
| A16G G54A | 0.98 |
| A16G G54C | 0.99 |
| A16G G54U | 0.93 |
| A17C G42U | 0.57 |
| A17C G42C | 0.21 |
| A17C G42A | 0.5 |
